Dyrk1A ADPGlo = rat Dyrk1A kinase inhibitors, primary screen, biochemical, single point, plate reader; AID 504441, 2011; ADP-Glo luminescence, NFATc1 peptide; Dual specificity tyrosine-phosphorylation-regulated kinase 1A (Rattus norvegicus), Q63470; 0.43% of 310,000 active; inhibition, % at 12.5 µM; in the data active means inhibition above about 50%;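 further: plate controls were vehicle with enzyme for no effect and no enzyme for full effect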
GSK3beta inhib = human GSK3beta kinase inhibitors, primary screen, biochemical, cell-free homogeneous, HTS. activity score (negative = inhibition), % at 10 µM. GST-GSK3beta kinase, ADP-Glo luminescence, 60 min; hits give low values. AID 2097, 2009. 0.038% of 300,000 active. Glycogen synthase kinase-3 beta (Homo sapiens), P49841;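 active means more than half of replicate wells score below -50%, meaning over 50% inhibition versus plate controls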;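 further: 0% = median DMSO wells and -100% = median GW8510 positive control wells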
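Assay system: GST-tagged human GSK3beta kinase, cell-free; Input: 1.6 ng GSK3beta; Medium: Tris/MgCl2 kinase buffer; Timing: 60 min enzyme reaction, room temperature; Signal: ADP-Glo luminescence quantifying ADP generated by kinase; Evaluation: score relative to plate controls; Benchmarks: DMSO neutral wells and GW8510 at 20 µM as positive.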
GSK3 alpha inh = blockers of GSK3A enzyme activity – biochemical, luminescence, cell-free homogeneous, HTS, primary screen; Glycogen synthase kinase-3 alpha (Homo sapiens), P49840; GSK-3 alpha kinase, ADP-Glo luminescence, 60 min; inhibition, % at 10 µM; 0.1% of 320,000 active;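 active means more than half of replicates show inhibition above 20%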;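 further: GST-tagged GSK-3 alpha with peptide substrate and 25 µM ATP; 0% = DMSO neutral wells and 100% = GW8510 positive control wells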
CDK5 inh = inhibitors of human CDK5/p35 kinase, primary screen, biochemical, single concentration | Cyclin-dependent kinase 5 (Homo sapiens) + Cyclin-dependent kinase 5 activator 1 (Homo … | Recombinant CDK5/p35, ADP-Glo luminescence, 60 min | inhibition, % at 10 µM | 0.01% of 330,000 active;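 active means highest replicate inhibition of at least 50% and at least 75% of replicates reaching 50%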;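 further: plate controls were DMSO neutral control for no effect and GW8510 at 10 µM for full effect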
Target sequence (Q00535 whole entry, looked up): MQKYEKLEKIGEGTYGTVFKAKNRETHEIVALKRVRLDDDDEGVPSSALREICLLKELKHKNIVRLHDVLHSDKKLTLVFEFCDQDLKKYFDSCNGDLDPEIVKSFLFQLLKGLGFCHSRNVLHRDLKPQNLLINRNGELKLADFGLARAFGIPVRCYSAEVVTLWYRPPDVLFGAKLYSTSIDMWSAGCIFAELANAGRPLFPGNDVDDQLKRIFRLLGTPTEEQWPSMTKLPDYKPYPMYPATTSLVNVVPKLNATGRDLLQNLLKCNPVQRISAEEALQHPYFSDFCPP
Target sequence (Q15078 whole entry, looked up): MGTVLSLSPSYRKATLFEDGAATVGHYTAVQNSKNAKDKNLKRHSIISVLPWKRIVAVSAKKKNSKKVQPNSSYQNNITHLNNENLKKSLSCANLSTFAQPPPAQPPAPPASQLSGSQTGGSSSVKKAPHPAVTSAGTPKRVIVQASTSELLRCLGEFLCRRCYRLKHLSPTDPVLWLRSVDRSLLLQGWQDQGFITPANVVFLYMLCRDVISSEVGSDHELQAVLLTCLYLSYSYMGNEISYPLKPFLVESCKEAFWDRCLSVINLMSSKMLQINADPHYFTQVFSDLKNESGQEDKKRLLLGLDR
STK33 kinase inh = inhibitors of purified STK33 kinase, primary screen, biochemical, ADP-Glo luminescence, homogeneous, cell-free; MBP phosphorylation; 0.073% of 320,000 active; inhibition, % at 10 µM; AID 2661, 2010;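 active means inhibition at or above 25%, using the most active replicate where run in duplicate; inactive means inhibition below 25%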
ADP-Glo artifact = ADP-Glo luciferase interference without Dyrk1A, dose response, artefact control for Dyrk1A inhibitor project, biochemical, luminescence, cherry-pick, set 02; shares compounds with Dyrk1A ADPGlo; ADP-Glo luciferase artifact assay, no Dyrk1A; AC50, µM (doses to about 12 µM), for the others: at the highest dose activity change, negative = inhibition; 1,300 tested, under 10 active; AID 588348, 2011;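 active means fitted half-maximal dose AC50 no more than ten times the top valid tested dose, with luminescence dropping as dose rises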
* marks the source's active call; other numbers are inactive results; nt = no result shown. This is one part of a sample in which hits are shown more often than they occur.

SMILES	Dyrk1A ADPGlo	GSK3beta inhib	GSK3 alpha inh	CDK5 inh	STK33 kinase inh	ADP-Glo artifact
NC1=NC(=Nc2cccc(S(N)(=O)=O)c2)c2ccccc21	-5	2	2	-2	0	nt
CCCc1cc(C(=O)OCC(=O)N(CCC)c2c(N)n(Cc3ccccc3)c(=O)[nH]c2=O)sc1C	-4	-5	1	2	-1	nt
O=c1c(-c2ccc(O)cc2)coc2cc(O)ccc12	31	4	4	2	1	nt
CN(C)C1=NC(=O)/C(=C/c2ccc(-c3ccc(S(N)(=O)=O)cc3)o2)S1	nt	-4	19	nt	4	nt
O=C(c1cc(S(=O)(=O)N2CCOCC2)c(Cl)cc1Cl)N1CCN(S(=O)(=O)c2cccc(F)c2)CC1	nt	nt	-1	-2	0	nt
CSc1nnc(-c2cc3c(-c4ccccc4)nn(C)c3s2)n1C	52*	0	3	-2	-2	8%
COc1cccc(Nc2nc(-c3ccc(O)cc3)cs2)c1	54*	-8	nt	-4	3	10%
Cc1ccc2c(c1)N(CC(=O)NCCCN1CCN(C)CC1)C(=O)CO2	6	1	-3	1	-1	nt
COc1ccc(NC(=O)Cc2nnc(SCC(=O)NC3CCCCC3)n2C)cc1	-1	0	-1	-1	-1	nt
COc1ccc2c(C#CCCO)c(-c3ccc(S(C)(=O)=O)cc3)sc2c1	56*	nt	-2	1	-1	9%
COC(=O)CSc1ncnc2c1sc1nc3c(cc12)COC(C)(C)C3	6	-1	45	-3	-1	nt
COc1ccc(OC)c(N=c2oc3cc(O)ccc3cc2C(N)=O)c1	81*	-41	-1	0	1	6%
CCN(CC)C(=O)Oc1ccc2c(c1)O/C(=C\c1ccco1)C2=O	53*	-1	-2	0	-3	8%
Cc1nc(COc2ccccc2Cl)sc1-c1ccnc(N)n1	79*	-17	3	0	7	10%
NC(=N\N=CCc1ccccc1)/C(N)=N/N=CCc1ccccc1	5	nt	nt	0	nt	nt
Cc1cc(N2CCN(c3ccccc3)CC2)n2nnnc2n1	5	1	-2	-2	1	nt
Nc1nc(NCC2CCCO2)nc(Nc2ccccc2)c1[N+](=O)[O-] (centres undefined)	-3	2	10	0	0	nt
N#Cc1c(=O)c2nc(NCc3ccccc3)ncc2n2ccccc12	4	-1	6	2	0	nt
CC(=O)Nc1nc(-c2ccc3c(c2)OCO3)cs1	57*	1	-1	1	1	10%
Cc1noc(NS(=O)(=O)c2ccc(NC(=O)c3oc4ccc(Cl)cc4c3C)cc2)c1C	64*	3	-2	-2	1	10%
C[C@@H]1O[C@@H](O[C@H]2[C@H](O)[C@@H](O)[C@H](Oc3c(-c4ccc(O)c(O)c4)oc4cc(O)cc(O)c4c3=O)O[C@@H]2CO)[C@H](O)[C@H](O)[C@H]1O	52*	nt	13	3	5	7%
C#CCOCCOCCOCCNc1nc(N2CCN(C(=O)CCCCCCCCCCNC(=O)[C@H](CCCCN)n3cc(C)nn3)CC2)nc(N2CCN(C(=O)CCCCCCCCCCNC(=O)[C@H](CCCN=C(N)N)n3cc(C[C@@H](C)CC)nn3)CC2)n1	nt	nt	25	nt	20	nt
COc1ccc(N2Nc3n[nH]c(N)c3N2)cc1	61*	-2	19	2	11	10%
O=c1c(O)c(-c2ccc(O)cc2)oc2cc(O)cc(O)c12	59*	-31	8	2	5	7%
COc1ccc2nc(NC(C)=O)sc2c1	27	0	8	-2	2	nt
SMILES	Dyrk1A ADPGlo	GSK3beta inhib	GSK3 alpha inh	CDK5 inh	STK33 kinase inh	ADP-Glo artifact
N#Cc1c(N2CCCC2)nc(N)c2c(N)nc(N3CCCC3)cc12	67*	-1	-6	0	5	9%
CN=C1S/C(=C\c2ccc(O)c(Br)c2)C(=O)N1C	91*	-2	21	6	10	4%
CCn1c2ccccc2c2cc(/C=N/O)ccc21	80*	-23	-1	6	-1	8%
CCOc1ccc(-c2c(C(=O)N/N=C(\C)c3cccnc3)nnn2-c2nonc2N)cc1	4	-2	0	2	-1	nt
Cc1ccc(S(=O)(=O)N(CCC(=O)N2CCOCC2)c2ccccc2)cc1	-5	nt	nt	1	nt	nt
O=C(Nc1ccc(Cl)c(Cl)c1)OCc1cnc(Cl)s1	59*	1	nt	0	nt	7%
Oc1ccc(NC(=S)N=Nc2c(O)[nH]c3ccc(Br)cc23)cc1	51*	-4	nt	0	nt	10%
COc1ccc(CNC(=O)CSc2nc3cccnc3s2)cc1	nt	-2	1	1	-2	nt
Cc1ccc(S(=O)(=O)N2[C@@H](c3ccc(Cl)cc3)C(C(=O)O)=CC[C@H]2c2ccc(Cl)cc2)cc1	4	nt	-6	-1	0	nt
CCCCCCCCCCCn1nnnc1N	nt	nt	nt	-2	nt	nt
CC1=C(C(=O)OCc2ccc3c(c2)OCO3)C(c2ccccc2)NC(=O)N1 (centres undefined)	77*	0	63*	4	-1	8%
CN(C)CCNC(=O)c1cc2c(s1)-c1ccccc1OC2	68*	0	2	2	1	7%
COc1cc(/C=C2/C(=N)N3C(SC)=NSC3=NC2=O)ccc1OC(=O)c1ccco1	58*	7	-1	1	7	11%
COc1ccc(OC)c(C(=O)c2coc3ccc(O)c(CN(C)C)c23)c1	-3	3	0	1	-1	nt
NC1=NC(=O)/C(=C\c2ccc(-c3ccc(Cl)cc3)o2)S1	58*	1	9	2	0	7%
Nc1cc2c(cc1[N+](=O)[O-])-c1ccccc1C2=NO	80*	nt	nt	25	nt	7%
CC(C)Oc1ccc(C2CNC(=O)C2)cc1 (centres undefined)	54*	0	-1	2	0	8%
CCc1cc(-c2[nH]ncc2-c2ccc3c(c2)OCO3)c(O)cc1O	52*	-2	7	2	5	6%
Nc1ccc(S(=O)(=O)O)cn1	11	2	-1	0	-2	nt
CCn1c(SCC(=O)Nc2ccc(OC)cc2)nc2c(c1=O)SCC2	1	0	1	-1	1	nt
Nc1ccc2c(c1)C(=O)C(=O)c1ccccc1-2	89*	1	-4	2	0	7%
O=c1c(O[C@@H]2O[C@H](CO)C(O)C2O)c(-c2ccc(O)c(O)c2)oc2cc(O)cc(O)c12 (some centres undefined)	64*	nt	18	-1	6	13%
c1cncc(-c2ccc3[nH]ccc3c2)c1	55*	nt	-2	0	2	7%
